Series [1] in a line: folding enthalpy; higher = less favourable; fluorescence melt of hairpins on a sequencing array, two-state fit. To be noted: sodium 0.088 M. In outline:
(§1)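 Library hairpins on a sequenced MiSeq flow cell carried annealed Cy3 and quencher oligos, and their Cy3 fluorescence was imaged in 50 mM Na-HEPES pH 8.0 with 25 mM NaCl, in 2.5 °C steps up to 60 °C. Signals were normalised to Cy3 before quenching and to control constructs. Melting temperature and folding enthalpy were obtained from bootstrapped two-state fits, combined by inverse-variance weighting across four replicates, and the fitted temperatures were then raised by 9.35 °C to match UV melts.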

Series [2] can be described thus: melting temperature; fluorescence melt of hairpins on a sequencing array, two-state fit, raised by 9.35 °C to match UV melts. To be noted: sodium 0.088 M. In outline: as §1

For the sequence GGGAGGGGAAACCCTCTC (.(((((....))))).), the folding enthalpy in series [1] was -20.2 kcal/mol. Moreover, in series [2], the Tm was found to be 52.2 °C.

As for GGGAGGGGAAACCTTCCC ((((.((....)).)))), the folding enthalpy in series [1] was -25.1 kcal/mol. In addition, in series [2], the Tm is 50 °C.

With GGGAGGGGAAACTCTCCC (((((.(....).))))), the folding enthalpy in series [1] was -31.4 kcal/mol. Besides, the Tm in series [2] stood at 52 °C.

GGGAGTCGAAAGACCCC (((.(((....)))))): in series [1], the folding enthalpy is -32.7 kcal/mol. In series [2], the Tm worked out at 56.7 °C.

Turning to GGGAGTGGAAACACCCCC (((.(((....))).))), the folding enthalpy in series [1] is -19 kcal/mol. Moreover, the Tm in series [2] was 49.2 °C.

Turning to GGGATACGAAAGTAACCC (((.(((....))).))), in series [1], the folding enthalpy was -31.1 kcal/mol. The Tm in series [2] was determined as 51.7 °C.

As to GGGATAGCGAAAGCTCCC (((..(((....)))))), the folding enthalpy in series [1] is -21.8 kcal/mol. For the same sequence, the Tm in series [2] stood at 50.1 °C.

On to GGGATAGGAAACCATCCC (((((.(....).))))), for which the folding enthalpy in series [1] is -30.9 kcal/mol. The Tm in series [2] worked out at 43.3 °C.

As to GGGATCCGAAAGGAACCC (((.(((....))).))), the folding enthalpy in series [1] is -46.3 kcal/mol. Besides, in series [2], the Tm was 56.7 °C.

Consider GGGATCGAAAGATGACCC ((((((....)))..))), for which the folding enthalpy in series [1] is -27.8 kcal/mol. Further, in series [2], the Tm was determined as 33.6 °C.

In the case of GGGATCGAAAGATTACCC ((((((....)))..))), the folding enthalpy in series [1] is -17.4 kcal/mol. In addition, in series [2], the Tm was found to be 32.4 °C.

GGGATCGGAAACAATCCC (((((.(....).))))): the folding enthalpy in series [1] is -30.9 kcal/mol. Also, the Tm in series [2] stood at 40.6 °C.

Turning to GGGATGAAAATCCC (((((....))))), the folding enthalpy in series [1] is -28.8 kcal/mol. Also, the Tm in series [2] was found to be 56.5 °C.

GGGATGGGAAACCATTCC ((.((((....)))).)): the folding enthalpy in series [1] was -31.1 kcal/mol. Also, the Tm in series [2] turned out to be 50.2 °C.

Take GGGATGGGAAACCGTCTC (.((.((....)).)).): the folding enthalpy in series [1] is -26.1 kcal/mol. Besides, the Tm in series [2] stood at 36.6 °C.

For the sequence GGGATGTCGAAAGACCCC (((..(((....)))))), the folding enthalpy in series [1] is -18.8 kcal/mol. In series [2], the Tm worked out at 44.9 °C.

For GGGATTGAAAAATCCC ((((((....)))))), the folding enthalpy in series [1] was -43.6 kcal/mol. Also, the Tm in series [2] was 55.8 °C.

As to GGGATTGCGAAAGCACCC (((..(((....)))))), the folding enthalpy in series [1] was -14.5 kcal/mol. In addition, the Tm in series [2] amounted to 41.2 °C.

On to GGGATTGGAAACAATTCC ((.((((....)))).)), for which, in series [1], the folding enthalpy was -34 kcal/mol. In addition, the Tm in series [2] stood at 46.5 °C.

For GGGATTGGAAACGATCCC (((((.(....).))))), the folding enthalpy in series [1] was -43.8 kcal/mol. The Tm in series [2] worked out at 51.9 °C.

In the case of GGGATTTCGAAAGAACCC (((..(((....)))))), the folding enthalpy in series [1] is -22.6 kcal/mol. In series [2], the Tm is 30.3 °C.

On to GGGCAACCGAAAGGTCCC (((..(((....)))))), for which, in series [1], the folding enthalpy was -16.3 kcal/mol. For the same sequence, in series [2], the Tm was 44 °C.

Regarding GGGCAAGCGAAAGCTCCC (((..(((....)))))), the folding enthalpy in series [1] is -19 kcal/mol. Besides, in series [2], the Tm is 44.6 °C.

Regarding GGGCAAGGAAACCTGCCC (((((.(....).))))), the folding enthalpy in series [1] was -37.7 kcal/mol. For the same sequence, the Tm in series [2] was found to be 57.5 °C.

Regarding GGGCAAGGAAACTCGCCC ((((.((....)).)))), in series [1], the folding enthalpy was -31.1 kcal/mol. Further, in series [2], the Tm amounted to 50.7 °C.

Consider GGGCAAGGAAACTTGCTC (.(((((....))))).), for which, in series [1], the folding enthalpy is -27.9 kcal/mol. For the same sequence, the Tm in series [2] was determined as 52.7 °C.

Consider GGGCACCGAAAGGTACCC (((.(((....))).))), for which the folding enthalpy in series [1] was -35.1 kcal/mol. For the same sequence, in series [2], the Tm amounted to 56.7 °C.

For the sequence GGGCACCGAAAGGTTCCC (((.(((....))).))), the folding enthalpy in series [1] was -32.4 kcal/mol. Moreover, in series [2], the Tm worked out at 52.5 °C.

With GGGCACGAAAGTGAACCC ((((((....)))..))), the folding enthalpy in series [1] was -16.6 kcal/mol. Also, the Tm in series [2] is 51.7 °C.

For the sequence GGGCACGAAAGTGCACCC ((((((....)))..))), in series [1], the folding enthalpy was -10.8 kcal/mol. Further, in series [2], the Tm came out at 58.2 °C.

As to GGGCACGAAAGTGGTCCC ((((((....)))..))), the folding enthalpy in series [1] was -17.5 kcal/mol. Also, the Tm in series [2] stood at 52.5 °C.

Turning to GGGCACGAAAGTGTGCCC ((((((....)))..))), the folding enthalpy in series [1] is -27.1 kcal/mol. Moreover, in series [2], the Tm was 64.5 °C.

For the sequence GGGCACGGAAACACGCCC ((((..(....)..)))), in series [1], the folding enthalpy is -30.7 kcal/mol. In addition, in series [2], the Tm stood at 46.2 °C.

As for GGGCAGCGAAAGCTCCC (((.(((....)))))), in series [1], the folding enthalpy is -20.3 kcal/mol. For the same sequence, the Tm in series [2] is 57.3 °C.

As to GGGCATCGAAAGATCCCC (((.(((....))).))), in series [1], the folding enthalpy was -19.4 kcal/mol. Besides, in series [2], the Tm was found to be 48.9 °C.

For the sequence GGGCATGGAAACATGCTC (.(((((....))))).), in series [1], the folding enthalpy was -30.1 kcal/mol. Further, the Tm in series [2] stood at 55.4 °C.

With GGGCCAGGAAACTAGCCC ((((.((....)).)))), the folding enthalpy in series [1] is -27.3 kcal/mol. For the same sequence, the Tm in series [2] came out at 48.6 °C.
